Rows were chosen to be rich in hits. Some 3% of all compounds tested hit in one or more screens of this group.
TAAR1 antagonist – human TAAR1 antagonism; actives 1.5% (n = 360,000); CHO RD-HGA16 TAAR1, Fluo-8 calcium fluorescence, antagonist; inhibition, % at 3 µM;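 active = inhibition above a per-plate cutoff, the mean inhibition of test compounds on that plate plus 3 SD, cut at about 49% in these data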;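 also: 0% = DMSO plus EC80 beta-PEA response and 100% = DMSO alone without agonist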
Target sequence (Q96RJ0 whole entry, looked up): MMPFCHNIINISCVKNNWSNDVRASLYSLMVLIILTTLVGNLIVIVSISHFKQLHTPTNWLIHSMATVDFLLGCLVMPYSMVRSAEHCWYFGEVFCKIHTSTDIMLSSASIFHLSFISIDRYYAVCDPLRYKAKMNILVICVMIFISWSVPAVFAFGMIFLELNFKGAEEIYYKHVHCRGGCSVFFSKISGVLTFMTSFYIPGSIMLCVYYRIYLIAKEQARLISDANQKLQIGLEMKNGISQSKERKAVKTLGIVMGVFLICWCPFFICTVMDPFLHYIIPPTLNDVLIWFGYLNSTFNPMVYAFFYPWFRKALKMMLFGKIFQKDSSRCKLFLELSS
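System: RD-HGA16 CHO cells with stable hTAAR1 and Gα16 | Probe or stimulus: EC80 β-phenethylamine stimulus | Dosing: 3 µM, single point | Times: Dye loading 75 min at 37 °C, then 30 min room temperature | Measured by: Fluo-8 calcium-sensitive fluorescence | Read-out basis: % inhibition of agonist calcium response | Replicates: n of 1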
CHRM4 PAM – positive allosteric modulators of human muscarinic M4 receptor | CHO-K1 hM4/Gqi5, Fluo-8 calcium fluorescence, ACh EC20; 0% = ACh EC20, 100% = maximal ACh | activation, % at 3 µM | actives 0.4% (n = 360,000) | P08173;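 active = activation above its plate's cutoff, the mean activation of sample wells plus 3 SD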
M4 antag – antagonists of human muscarinic M4 receptor (CHRM4); P08173; CHO-hM4 cells, ACh EC80, Fluo-8 calcium fluorescence; inhibition, % at 3 µM; actives 0.73% (n = 360,000); AID 624125;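 active = inhibition above its plate's cutoff, the mean inhibition of sample wells plus 3 SD, cut at about 27% in these data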;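 also: 0% = acetylcholine EC80 with DMSO and 100% = DMSO without agonist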
TAAR1 agonist – agonists of human TAAR1 | Q96RJ0 | CHO RD-HGA16 TAAR1, Fluo-8 calcium fluorescence; vehicle wells 0%, saturating PEA agonist 100% | activation, % at 3 µM | actives 0.99% (n = 360,000) | AID 624467;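 active = activation above the mean activation of all test compounds in the run plus 3 SD, cut at about 38% in these data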
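Assay system: CHO-derived RD-HGA16 cells with stable Gα16 and human TAAR1; timing: 17-24 h seeding, 75 min 37 °C dye, 30 min RT; read-out: % activation from peak over basal fluorescence ratio, DMSO-to-PEA scaled; measured by: kinetic Fluo-8 calcium fluorescence; benchmarks: low control DMSO, high control PEA (EC100); doses: 3 µM single concentration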
CHRM4 agonist – CHRM4 agonism in calcium assay | P08173 | CHO-K1 hM4/Gqi5, Fluo-8 calcium fluorescence; vehicle 0%, full acetylcholine response 100% | activation, % at 3 µM | actives 0.14% (n = 360,000) | AID 624127;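 active = activation above the run mean over all test wells plus 3 SD, cut at about 32% in these data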;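 also: peak over basal fluorescence ratio per well then scaled between controls; 0% = DMSO wells and 100% = acetylcholine at EC100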
* hit, by the source's call; nt = no result given.

SMILES	TAAR1 antagonist	CHRM4 PAM	M4 antag	TAAR1 agonist	CHRM4 agonist
OC(CNCCc1ccc(C(F)(F)F)cc1)COc1ccc2ccccc2c1 (configuration not stated)	10	-3	2	29	6
S=c1[nH]nc(-c2ccncc2)n1/N=C/C(Cl)=C\c1ccccc1	-13	26*	-16	52*	5
O=C(CC(NC(=O)OCc1ccccc1)C(=O)OCc1ccccc1)OCc1ccccc1 (configuration not stated)	59*	-8	28*	3	8
COC(=O)[C@@]12C[C@@H](CC(=O)N3CCCC3)C(=O)N(CCc3ccc(OC)c(OC)c3)C1=CCC(C)(C)C2	-21	4	-5	4	8
Cn1c(=O)c2ccccc2n(C)c1=O	-13	nt	nt	1	nt
O=C(/C=C/c1cccc([N+](=O)[O-])c1)Nc1cccc(NC(=O)c2cccs2)c1	58*	-14	1	11	9
O=C(Nc1ccc(-c2nc3ccccc3o2)cc1)c1cccnc1	50*	-1	-1	31	5
Cc1ccc(C(C)C)c(OCCCn2ccnc2C)c1	-12	-17	73*	4	3
COc1ccccc1OCC(=O)NCC1CCCN(C(=O)c2cccc(C)c2)C1 (configuration not stated)	-16	2	-7	1	2
Cc1ccnc(NC(=O)c2cccc(NC(=O)c3ccc(Cl)c(Cl)c3)c2)c1	54*	-8	12	14	0
CC1=CC(C)[C@H](/C=N/n2c(=O)[nH]c3c([nH]c4ccc(Br)cc43)c2=O)C(C)C1 (some centres not stated)	11	18	-9	2	3
CSc1ccc(SC2CN(Cc3ccc(C)cc3)S(=O)(=O)C2)cc1 (configuration not stated)	-5	nt	nt	0	nt
COc1ccccc1NC1=C(Cl)C(=O)N(c2ccccc2)C1=O	5	-4	2	-2	2
CCCCN(C(=O)c1ccc(N2C(=O)c3ccccc3C2=O)cc1)c1c(N)n(CC(C)C)c(=O)[nH]c1=O	-31	-1	-8	0	0
O=C(CN1CCCCC1)N1c2ccccc2CCc2ccccc21	2	-22	77*	12	1
O=C(NCCc1cccs1)C12CN(Cc3ccccc3)CC1C(c1cccc([N+](=O)[O-])c1)=NO2 (configuration not stated)	0	-8	-4	40*	2
O=C(N/C(=C/c1cccnc1)C(=O)N1CCOCC1)c1ccccc1	0	21*	-8	5	1
COc1ccc(-c2cc(C(=O)N/N=C/c3cccnc3)c3ccccc3n2)cc1	11	-6	-1	6	7
C[C@H](CO)N1C[C@H](C)[C@@H](CN(C)S(=O)(=O)c2ccc(-n3cccn3)cc2)OCc2cnnn2CCCC1=O	-1	14	-12	2	2
CC(CCCN1CCCC1)Nc1ccnc2cc(Cl)ccc12 (configuration not stated)	-2	-9	26	0	1
CCCCN(CC(=O)NC1CC1)S(=O)(=O)c1ccc(OCC)cc1	-10	-6	29*	8	0
COc1ccc(N2CCN(c3ccc(NC(=O)c4ccc5c(c4)OCO5)cc3C#N)CC2)cc1	nt	29*	-10	nt	1
O=C(COc1ccc(Cl)cc1Cl)OCC(=O)N1CCCc2ccccc21	-23	3	-5	5	0
COc1cccc(/C=N/NC(=S)Nc2cccc(S(=O)(=O)N(C)C)c2)c1	34	-14	-1	4	5
NC(Cc1ccc(C(F)(F)F)cc1)c1csc(Nc2ccc(C(=O)c3ccccc3)cc2)n1 (configuration not stated)	27	1	7	36	5
SMILES	TAAR1 antagonist	CHRM4 PAM	M4 antag	TAAR1 agonist	CHRM4 agonist
CC(C)(C)C(=O)N1CCN(c2ccc(Cl)cc2[N+](=O)[O-])CC1	10	10	1	4	3
COc1ccc(CCNC(=O)c2ccc(CNS(=O)(=O)c3ccc(C(C)(C)C)cc3)cc2)cc1OC	56*	-19	12	15	16
Cc1ccc(S(=O)(=O)N2C[C@H]3C(=O)C[C@@H]4C(=O)N(c5ccccc5)C(=O)[C@@H]4[C@@H]3C[C@H]2c2cccc(Cl)c2)cc1	60*	-13	16	10	19
O=C(NCc1ccccc1)[C@H]1CCCN1C(=O)[C@H]1CCCN1C(=O)c1cccs1	-19	nt	nt	1	nt
O=C(CSc1ccc(F)cc1)N1CCC(c2nc3ccccc3s2)CC1	52*	-9	-3	14	11
COc1ccccc1C(=O)NCC(=O)OCC(=O)Nc1cccc(S(=O)(=O)N(C)C)c1	21	-1	2	2	2
O=C(Nc1ccccc1C(=O)NCC1CC1)c1cccs1	-13	nt	nt	-1	nt
c1ccc(CNc2ncnc3c2oc2ccccc23)nc1	10	12	-4	2	2
CCS(=O)(=O)N1CCC(NC(=O)C(Cc2cccc(OC)c2OC)NC(C)=O)CC1 (configuration not stated)	-33	18*	-18	-1	1
O=S(=O)(c1ccc(F)cc1)N1CCCc2nc(-c3ccccc3)ccc21	8	nt	nt	0	nt
COc1ccc(CN2C[C@@H](CO)O[C@@H](n3cnc4c(N5CCN(CCO)CC5)ncnc43)C2)cc1	-7	6	-2	2	0
Cc1ccc(S(=O)(=O)Oc2ccc(/C=C(/NC(=O)c3ccccc3)C(=O)Nc3ccccc3)cc2)cc1	1	-10	28*	7	3
O=C(NCc1nc2ccccc2[nH]1)C1=C[C@H](c2csc3ccccc23)C[C@H](OCc2ccc(CO)cc2)O1	49*	-7	22	15	10
COc1ccc(NC(=O)CN(C)C(=O)c2cc(-c3ccncc3)nc3ccccc23)cc1	52*	-10	7	19	18
CCOC(=O)C1=C(COC(=O)c2ccccc2OC)NC(=O)NC1C (configuration not stated)	49*	-8	0	14	15
CCN1CNC(=S)N(CCc2ccccc2)C1	8	13	2	2	1
CCc1c(C#N)c(SCCC(=O)Nc2cccc(OC)c2)nc2c1C(=O)CC(C)(C)C2	58*	-9	12	17	5
Cc1ccc(C(C)C)c(OCCN)c1	-2	1	3	38*	1
CCCCNC(=O)c1nc(C2CCN(S(=O)(=O)c3c(F)cccc3F)CC2)oc1-c1ccccc1	-7	-4	2	-1	-1
CCOC(=O)c1c(C)noc1CP(=O)(c1ccccc1)c1ccccc1	-18	18*	-3	15	1
CCS(=O)(=O)c1ncc(Cl)c(C(=O)Nc2ccc(C)cc2)n1	10	-4	14	3	-1
